Results gathered from unrelated publications.
Lines come from different studies, so protocols differ.
Target: D(2) dopamine receptor (DRD2, Homo sapiens, UniProt P14416)

`Cc1ccnc(OC[C@H]2CN(CC(=O)N3CCc4ccccc43)CCO2)c1` has an inhibition of -7.3% (ligand displacement; radioligand; 10 µM).
`COc1cc(OC)c(OC)cc1CN1CCN(Cc2c[nH]c3ccccc23)CC1` gave an inhibition of 34.6% (enzyme activity; inhibitor; 10 µM).
`Cc1ccc(OC[C@H]2CN(CCN3CCc4ccccc43)CCO2)cn1` has an inhibition of 16.2% (ligand displacement; radioligand; 10 µM).
The inhibition of `Cc1cc(C)cc(NC(=O)CN2CCN(C(=O)c3ccco3)CC2)c1` is reported as 8.3% (enzyme activity; inhibitor; 10 µM).
With `Cn1nc(C(=O)NCc2ccc(C(=O)O)cc2)cc1-c1ccc2[nH]ccc2c1` the inhibition was -14.4% (ligand displacement; 10 µM).
For `Cc1cccc(N2CCN(CC(O)COc3ccc4ccccc4c3)CC2)c1C` (stereo not shown), the inhibition was 24.4% (enzyme activity; inhibitor; 10 µM).
For `O=c1nc(-c2ccccn2)sc2ccccc12`, the inhibition was 22.9% (ligand displacement; 10 µM).
`CC(=O)Nc1ccc(N2CC(O)=C(c3nc4ccccc4[nH]3)C2=N)cc1` gave an inhibition of 17.1% (enzyme activity; inhibitor; 10 µM).
For `CN1CCN(C(=O)C(C)(C)c2ccc(C(=O)Nc3cn4cc(-c5cc(C(C)(C)C)cc(C(C)(C)C)c5)ccc4n3)cc2)CC1`, the inhibition was 57.5% (ligand displacement; 10 µM).
For `O=C(CN1CCO[C@@H](COc2ccccn2)C1)N1CCc2ccccc21`, the inhibition was -15.6% (ligand displacement; radioligand; 10 µM).
With `CC(C)c1nc2cc(OCCCCN3CCN(c4cccc5c4OCCN5)CC3)ccc2s1` the Emax was 36% (β-arrestin recruitment; agonist; HTLA).
`O=C(CCCN1CCC(O)(c2ccc(Br)cc2)CC1)c1ccc(F)cc1` gave a koff of 0.00742 s⁻¹ (binding).
The inhibition of `CO[C@H]1CC[C@H](CNc2ccc(S(=O)(=O)NC(=O)c3ccc(N4CCN(CC5=C(c6ccc(Cl)cc6)CC(C)(C)CC5)CC4)cc3Oc3cnc4[nH]ccc4c3)cc2[N+](=O)[O-])CC1` is reported as -24% (ligand displacement; 10 µM).
The inhibition of `O=C1c2ccccc2CCN1CCCCN1CCN(c2ccccn2)CC1` is reported as 86.6% (ligand displacement; radioligand; 10 µM).
For `CCS(=O)(=O)c1cc2cc(C[C@](O)(CC(C)(C)c3ccc(F)cc3C(N)=O)C(F)(F)F)[nH]c2cn1`, the inhibition was -12.2% (ligand displacement; 10 µM).
`O=C(CN1CCN(c2ccc(F)cc2)CC1)Nc1cc(Cl)cc(Cl)c1` has an inhibition of 13.6% (enzyme activity; inhibitor; 10 µM).
For `Clc1cncc(OC[C@H]2CN(CCN3CCc4ccccc43)CCO2)c1`, the inhibition was 37.8% (ligand displacement; radioligand; 10 µM).
For `Cc1cc(Nc2nccc(C)n2)cc(-c2cnc([C@@]3(O)CC[C@H](C(=O)O)C(C)(C)C3)s2)c1`, the inhibition was -3.52% (ligand displacement; 10 µM).
For `Nc1nonc1C(=O)NCCNCc1cccc(OCc2ccccc2F)c1`, the inhibition was 6.52% (enzyme activity; inhibitor; 10 µM).
The inhibition of `C[C@H](c1ccnc(Nc2nc3ccc(-c4cc(N(C)C)ncn4)cc3[nH]2)c1)N1CCN(C(=O)CC(F)(F)F)CC1` is reported as 5.66% (ligand displacement; 10 µM).
The inhibition of `O=C1c2ccccc2CCN1CCCCN1CCN(c2cccc(Cl)c2Cl)CC1` is reported as 99.3% (ligand displacement; radioligand; 10 µM).
The inhibition of `CCOc1ccc(CNCC(O)c2ccccc2)cc1Br` (stereo not shown) is reported as 36.2% (enzyme activity; inhibitor; 10 µM).
`CC(=O)Nc1c(C(C)=O)c(=O)n(C)c2nc(-c3ccc(Cl)cc3Cl)c(-c3ccc(Cl)cc3)cc12` gave an inhibition of 5.73% (cell-free assay; 10 µM).
The inhibition of `O=C1C2CCCN2C(=O)N1CCCCN1CCN(c2cccc(Cl)c2)CC1` (stereo not shown) is reported as 65.4% (enzyme activity; inhibitor; 10 µM).
For `COc1cccc(OC[C@H]2CN(CCN3CCc4ccccc43)CCO2)c1`, the inhibition was 31.5% (ligand displacement; radioligand; 10 µM).
